{"data": "Results pooled from the literature", "target": "MAP/microtubule affinity-regulating kinase 4 (MARK4, Homo sapiens, UniProt Q96L34)", "Sequence (Q96L34 1-752, as in one of the studies)": "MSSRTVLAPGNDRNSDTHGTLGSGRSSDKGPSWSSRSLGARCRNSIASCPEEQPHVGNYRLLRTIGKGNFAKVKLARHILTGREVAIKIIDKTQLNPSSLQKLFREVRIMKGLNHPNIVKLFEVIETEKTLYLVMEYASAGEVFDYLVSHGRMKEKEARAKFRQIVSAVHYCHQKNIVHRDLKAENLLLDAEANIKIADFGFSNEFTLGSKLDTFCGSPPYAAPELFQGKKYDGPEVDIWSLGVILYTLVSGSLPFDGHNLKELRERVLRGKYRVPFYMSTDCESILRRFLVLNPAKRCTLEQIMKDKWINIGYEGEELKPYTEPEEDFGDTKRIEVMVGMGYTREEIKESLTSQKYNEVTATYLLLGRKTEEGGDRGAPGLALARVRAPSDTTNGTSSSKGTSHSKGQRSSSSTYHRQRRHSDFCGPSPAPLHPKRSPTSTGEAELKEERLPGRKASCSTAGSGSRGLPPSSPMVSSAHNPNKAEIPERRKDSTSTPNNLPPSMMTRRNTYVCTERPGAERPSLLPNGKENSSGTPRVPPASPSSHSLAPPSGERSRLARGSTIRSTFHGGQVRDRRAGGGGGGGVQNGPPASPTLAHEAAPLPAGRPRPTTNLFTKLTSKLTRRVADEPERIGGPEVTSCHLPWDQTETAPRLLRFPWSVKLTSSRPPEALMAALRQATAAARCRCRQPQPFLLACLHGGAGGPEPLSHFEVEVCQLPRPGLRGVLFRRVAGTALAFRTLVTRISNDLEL", "note": "Compare with care: the assays were run in different laboratories."}
{"SMILES": "CC(C)CC(=O)N1CCc2nc(-c3ccc(Br)cc3)nc(N(C)Cc3ccccc3)c2C1", "assay": "cell-free assay, competition with immobilised ligand", "setting": "0.1 µM", "remaining binding [%]": 100}
{"SMILES": "CN(CCCC(F)(F)F)c1nccc(-c2cnn3ncccc23)n1", "assay": "binding", "setting": "1 µM", "remaining binding [%]": 90}
{"SMILES": "CC(=O)c1c(NS(C)(=O)=O)c2cc(-c3ccc(Cl)cc3)c(-c3ccc(Cl)cc3Cl)nc2n(C)c1=O", "assay": "cell-free assay, competition with immobilised ligand", "setting": "1 µM", "remaining binding [%]": 100}
{"SMILES": "CCN1CCN(Cc2ccc(C(=O)Nc3ccc(C)c(Oc4ccc5c(c4)CC(=O)N5)c3)cc2C(F)(F)F)CC1", "assay": "binding, competition with immobilised ligand", "setting": "1 µM", "remaining binding [%]": 88}
{"SMILES": "Cc1cnc(Nc2ccc(C(=O)N3CCC(N4CCCC4)CC3)cc2)nc1-c1cc2ccccc2s1", "assay": "binding, competition with immobilised ligand", "setting": "1 µM", "remaining binding [%]": 35}
{"SMILES": "COc1cnc(Nc2cccc(S(N)(=O)=O)c2)nc1N1CCN(c2ccccc2)C(=O)C1", "assay": "binding, competition with immobilised ligand", "setting": "1 µM", "remaining binding [%]": 100}
{"SMILES": "c1cnn2ncc(-c3ccnc(N4CCC45COC5)n3)c2c1", "assay": "binding", "setting": "1 µM", "remaining binding [%]": 84}
{"SMILES": "O=C(c1ccc(Nc2nccc(-c3cc4ccccc4s3)n2)cc1)N1CCC(N2CCCC2)CC1", "assay": "binding, competition with immobilised ligand", "setting": "1 µM", "remaining binding [%]": 84}
{"SMILES": "Cc1c(NC(=O)c2cc(C(N)=O)nc3cc(F)ccc23)c(C(F)(F)F)nn1Cc1ccc(C(C)(C)C)cc1", "assay": "cell-free assay, competition with immobilised ligand", "setting": "1 µM", "remaining binding [%]": 97}
{"SMILES": "CN(C)c1nccc(-c2cnn3ncccc23)n1", "assay": "binding", "setting": "1 µM", "remaining binding [%]": 100}
{"SMILES": "COc1ncc2cc3ccccc3nc2c1C#N", "assay": "cell-free assay, competition with immobilised ligand", "setting": "5 µM", "remaining binding [%]": 64}
{"SMILES": "CC1CCCN1c1nccc(-c2cnn3ncccc23)n1 (centres unmarked)", "assay": "binding", "setting": "1 µM", "remaining binding [%]": 98}
{"SMILES": "Nc1c(C(=O)NCc2ccc(C(=O)NCCCC3CCCCC3)cc2)cnn1-c1ccccc1", "assay": "cell-free assay, competition with immobilised ligand", "setting": "0.1 µM", "remaining binding [%]": 76}
{"SMILES": "O=C(NCCCN1CCOCC1)c1ccc(Nc2nccc(-c3cc4ccccc4s3)n2)cc1", "assay": "binding, competition with immobilised ligand", "setting": "1 µM", "remaining binding [%]": 60}
{"SMILES": "COc1ccc2c(O[C@@H]3C[C@H]4C(=O)N[C@]5(C(=O)O)CC5/C=C\\CCCCC[C@H](NC(=O)OC5CCCC5)C(=O)N4C3)cc(-c3csc(NC(=O)C(C)C)n3)nc2c1C (some centres unmarked)", "assay": "cell-free assay, competition with immobilised ligand", "setting": "1 µM", "remaining binding [%]": 99}
{"SMILES": "C[C@@H]1CCN(c2nccc(-c3cnn4ncccc34)n2)C1", "assay": "binding", "setting": "1 µM", "remaining binding [%]": 100}
{"SMILES": "O=C(Nc1c[nH]nc1C(=O)NC1CCNCC1)c1cc(F)cc(F)c1", "assay": "binding, competition with immobilised ligand", "setting": "1 µM", "remaining binding [%]": 100}
{"SMILES": "FC(F)(F)Oc1cccc(-c2cnc3ccc(-c4ccncc4)nn23)c1", "assay": "cell-free assay, competition with immobilised ligand", "setting": "5 µM", "remaining binding [%]": 80}
{"SMILES": "O=C1CCc2cc(Nc3cc(OC4CCOCC4)c([N+](=O)[O-])cc3Cl)ccc2N1", "assay": "cell-free assay, competition with immobilised ligand", "setting": "1 µM", "remaining binding [%]": 100}
{"SMILES": "COc1ccnn2ncc(-c3ccnc(N(C)C)n3)c12", "assay": "binding", "setting": "1 µM", "remaining binding [%]": 100}
